# High-throughput results as filed in PubChem.
# IDE cell inh – cellular human IDE inhibition. hit rate 0.41% among 320,000. HEK cells, FAbetaB cleavage, fluorescence polarization. inhibition, % at 5.59 µM;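 active = percent inhibition above the average of all tested compounds plus 3 SD, set per screening campaign, cut at about 16% in these data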;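 note: IDE supplied by intact live HEK cells; FP after avidin binding of uncleaved biotin substrate so inhibition keeps polarization high; 0% = DMSO wells and 100% = 60 µM reference IDE inhibitor Ii1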
# IDE act – boosts human insulin-degrading enzyme activity in HEK cells; P14735; hit rate 0.073% among 340,000; activation, % at 5.96 µM; FAbeta-B cleavage, fluorescence polarization; 0% vehicle, 100% cell-free pure enzyme wells;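 active = activation above the mean of all tested compounds plus 3 SD, set per screening campaign, cut at about 17% in these data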
# TPT1 inhibitor – inhibitors of Candida albicans tRNA 2'-phosphotransferase TPT1; AID 1962; inhibition, % at 5 µM; hit rate 0.81% among 300,000; recombinant caTPT1, FP RNA substrate dephosphorylation;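 active = inhibition above the mean of all tested compounds plus 3 SD, set per screening campaign, cut at about 24% in these data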;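 note: plate controls were DMSO alone for no effect and ferristatin control at 100 nM for full effect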
# CSN deneddyl inh – blocks human CSN-mediated cullin deneddylation; Q92905; Purified CSN, SCF-Nedd8-OG deneddylation, fluorescence polarization; inhibition, % at 12.5 µM; hit rate 0.38% among 360,000; AID 651999;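 active = pattern-corrected inhibition above about 35%, with an unprinted fluorescence ratio check between 0.5 and 1.5, limit read from the data, passing the limit was not always enough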;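 note: 0% = enzyme with substrate and 100% = substrate without enzyme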
#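 assay system = purified human Csn5 enzyme expressed in HEK293T cells | amount = 0.24 nM enzyme | buffer or medium = Tris/NaCl/DTT buffer, pH 7.5 | reagent = 10 nM SCFSkp2-Nedd8OG | compound = one concentration, 12.5 µM, 0.25% DMSO | times = 90 min reaction at room temperature | signal = FP | read-out basis = % inhibition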
# HNF4A DNA FP – change in binding of human HNF4 alpha to DNA; AID 1224865; activity change, % at 10 µM; hit rate 0.3% among 360,000; HNF4a-FITC DNA binding, fluorescence polarization, 1 h; P41235; in the data active = activity change above about 30%, passing the limit was not always enough
# Target sequence (P41235 whole entry, looked up): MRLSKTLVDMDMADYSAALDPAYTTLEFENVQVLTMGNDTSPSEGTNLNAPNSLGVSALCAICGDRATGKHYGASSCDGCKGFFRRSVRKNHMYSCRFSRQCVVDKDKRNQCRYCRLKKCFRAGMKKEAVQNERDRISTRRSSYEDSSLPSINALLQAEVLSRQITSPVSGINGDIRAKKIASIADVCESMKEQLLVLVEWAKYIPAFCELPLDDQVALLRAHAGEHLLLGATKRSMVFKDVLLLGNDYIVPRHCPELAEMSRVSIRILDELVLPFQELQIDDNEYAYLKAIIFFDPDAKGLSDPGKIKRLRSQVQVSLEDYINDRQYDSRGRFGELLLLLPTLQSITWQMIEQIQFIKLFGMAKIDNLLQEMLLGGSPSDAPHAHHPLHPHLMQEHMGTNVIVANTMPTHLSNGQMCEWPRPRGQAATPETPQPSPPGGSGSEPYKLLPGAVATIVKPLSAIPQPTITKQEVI
# TPT1 inh confirm – TPT1 (C. albicans) inhibition, confirmation; shares compounds with TPT1 inhibitor; recombinant caTPT1, fluorescence polarization, RNase T1 coupled; inhibition, % at 5 µM; hit rate 74% among 2,400;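 active = inhibition above the primary screen limit, the mean inhibition of all tested compounds plus 3 SD, cut at about 25% in these data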
# RNase T1 counter – RNase T1 inhibition in TPT1 counter-screen; shares compounds with TPT1 inhibitor; RNase T1 cleavage, fluorescence polarization, 1536-well; inhibition, % at 5 µM; hit rate 83% among 2,400; AID 2153;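 active = inhibition above the solvent-only control well mean plus 3 SD, limit set per screening run, cut at about 23% in these data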;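 note: plate controls were DMSO wells with enzyme for no effect and wells without RNase T1 for full effect; inhibitors block cleavage so intact labeled substrate keeps polarization high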
# Target sequence (P00651 whole entry, looked up): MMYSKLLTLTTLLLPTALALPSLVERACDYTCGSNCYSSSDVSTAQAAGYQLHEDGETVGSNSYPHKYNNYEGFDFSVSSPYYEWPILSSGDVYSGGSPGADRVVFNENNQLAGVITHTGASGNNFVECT
# Numbers without * were called inactive; x = not tested or not shown. The list is not random: actives were taken first. Their share in the collection is about 1.4%.
SMILES,IDE cell inh,IDE act,TPT1 inhibitor,CSN deneddyl inh,HNF4A DNA FP,TPT1 inh confirm,RNase T1 counter
CC1(C)CC(NCCN2CCN(C3=CC(=C(C#N)C#N)CC(C)(C)C3)CC2)=CC(=C(C#N)C#N)C1,3.6,0.7,-0.8,5.4,-0.1,x,x
O=C(Nc1ccc2c(c1)OCCO2)c1[nH]c(C(F)(F)F)nc1-c1ccccc1,x,x,x,-0.9,1.9,x,x
Cc1cc(O)c2c(c1)C(=O)c1cc(O)cc(O)c1C2=O,-4.8,-4.4,26.7*,7.3,14.2,43.9*,60.5*
CC(C)(C)c1ccc(C(=O)NNc2cc(N3CCCCC3)nc(N3CCCCC3)n2)cc1,-3.9,5.8,45.4*,1.2,-4.9,10.0,11.6
COc1ccccc1Cc1c(-c2ccc(C#N)cc2)nc2c3ccccc3ccn12,x,x,x,0.9,3.9,x,x
Cc1ccccc1Cc1c(C)nc2nc(SCC(=O)NCCCN3CCCCC3)nn2c1C,-0.5,4.5,-1.6,-3.9,9.4,x,x
O=C(/C=C/[C@H]1O[C@@H](n2ccc(=O)[nH]c2=O)[C@H](O)[C@@H]1O)NCCN1CCOCC1,x,x,x,4.8,3.1,x,x
Nc1c(C(=O)Nc2ccccc2)sc2nc(-c3ccco3)ccc12,4.2,-9.4,18.3,29.0,12.6,x,x
CN1CCc2c(sc3c2C(=O)NC(c2ccco2)N3)C1 (stereo not drawn),-0.7,0.9,-3.4,10.1,-13.4,x,x
C[C@H](O)[C@@H]1C(=O)N2CCc3c([nH]c4ccccc34)[C@@H]2C[C@@H]1N(C)C(=O)c1cc(Cl)cc(Cl)c1,x,x,x,-1.0,1.9,x,x
CCOC(=O)/C=C/c1cccc(OC)c1O,x,x,x,-4.4,1.4,x,x
O=C1c2ccccc2S(=O)(=O)c2cc(N3CCC(C(=O)N4CCCCC4)CC3)ccc21,15.2,x,57.7*,x,x,78.3*,87.8*
O=C(NN=C1CCCC1)c1cccc(Br)c1,4.8,0.4,-4.4,-4.2,-0.1,x,x
C#CCOCCOCCOCCNc1nc(N2CCN(C(=O)CCCCCCCCCCNC(=O)[C@H](CO)n3cc(CCCSC)nn3)CC2)nc(N2CCN(C(=O)CCCCCCCCCCNC(=O)[C@H](CCCCN)n3cc(C[C@@H](C)CC)nn3)CC2)n1,-2.4,x,-2.5,x,x,x,x
COc1ccc(CN2C(=O)C(CC(=O)NC3CCCC3)CC(C(=O)N3CCOCC3)=C2C)cc1 (stereo not drawn),x,x,x,0.8,3.5,x,x
O=C1NC(c2ccco2)Nc2sc3c(c21)CCN(Cc1ccccc1)C3 (stereo not drawn),8.7,-7.4,53.0*,22.0,4.9,53.2*,62.4*
COC(=O)c1cc(-c2ccccc2)sc1N,0.2,1.1,4.6,1.4,0.9,x,x
N#Cc1c(-c2cccs2)nc(SCC(=O)c2cccs2)[nH]c1=O,-0.5,-2.5,39.8*,17.4,15.2,22.7,29.7*
O=C(N/N=C/c1ccc(N2CCOCC2)s1)c1ccc(NS(=O)(=O)c2cccs2)cc1,6.2,-4.8,28.8*,5.2,29.4,77.8*,89.9*
COCCCn1c(N)c(-c2nc3ccccc3n2C)c2nc3ccccc3nc21,8.6,-2.0,46.0*,12.1,17.6,46.3*,58.8*
Cn1c(-c2c(N)n(C3CCCC3)c3nc4ccccc4nc23)nc2ccccc21,-3.5,-0.8,38.6*,4.0,10.3,43.5*,51.0*
C/C(=N\Nc1ccc([N+](=O)[O-])cc1)c1ccc(N)cc1,6.6,-5.3,37.4*,1.9,20.5,33.9*,46.0*
COc1ccc(CNc2cccnc2Cl)cc1,x,x,x,-3.6,-0.3,x,x
COC(=O)c1cccc(CSc2nc(-c3ccccc3)c(C#N)c(=O)[nH]2)c1,-2.1,3.0,80.6*,1.4,1.1,5.8,8.7
COc1ccc(/C=C2\SC(=S)N(CCCC(=O)Nc3ccccc3C(=O)O)C2=O)cc1OC,-6.2,4.7,38.9*,8.5,24.6,70.0*,77.1*
SMILES,IDE cell inh,IDE act,TPT1 inhibitor,CSN deneddyl inh,HNF4A DNA FP,TPT1 inh confirm,RNase T1 counter
O=C(CCN1C(=O)/C(=C/c2cccs2)SC1=S)Nc1cccc(C(=O)O)c1,9.2,-1.7,53.4*,10.6,12.1,48.3*,63.2*
Cc1ccc(S(=O)(=O)N2C3CC(c4ccccc4)N(S(=O)(=O)c4ccccc4Cl)CC3C(=O)C[C@H]2c2ccccc2)cc1 (stereo partly drawn),x,x,x,4.8,-0.6,x,x
CC(=O)C1=CCC(c2ccccc2)N(Cc2ccccc2)C1 (stereo not drawn),x,x,x,3.7,-3.7,x,x
COc1ccc(C2CC(c3c(O)cc(C)oc3=O)=NCCS2)c(OC)c1 (stereo not drawn),7.2,-4.1,41.6*,6.6,4.9,5.2,11.9
Cc1sc2nc(COC(=O)c3ccc(N4CCCC4)c([N+](=O)[O-])c3)[nH]c(=O)c2c1C,2.9,5.6,69.3*,8.7,28.1,69.4*,78.2*
O=C(CCN1C(=O)/C(=C\c2cccs2)SC1=S)Nc1ccccn1,6.7,1.4,31.7*,7.7,21.8,27.6*,41.0*
O=c1c(O)c(-c2cccs2)oc2ccccc12,-18.0,-85.0,24.6*,-1.2,-6.9,24.8*,36.3*
O=C(CCc1ccccc1)NNc1cc(N2CCCCC2)nc(N2CCCCC2)n1,-0.8,10.5,9.5,-3.3,0.8,x,x
CN1CCN(/N=C/c2ccc(-c3ccc([N+](=O)[O-])cc3Cl)o2)CC1,4.5,-1.8,29.6*,21.1,15.3,35.4*,48.7*
O=C(/C=C/c1ccc2ccccc2n1)c1cc(Cl)ccc1O,6.6,0.8,44.2*,18.1,26.8,46.4*,58.7*
COc1ccc(CCNC(=O)c2cc3ccc(Cl)cc3nc2N)cc1,x,x,x,2.8,3.8,x,x
CCC1=[N+](CC(=O)c2ccc(C)cc2)CCn2cccc21,1.7,-0.2,60.7*,5.6,-5.6,9.3,10.6
Nc1nc2c(nnn2C2CC(O)C(CO)O2)c(=O)[nH]1 (stereo not drawn),x,x,x,-0.3,3.3,x,x
O=C(Nc1ccc2c(c1)OCO2)[C@@H]1[C@@H]2C(=O)N(C3CCCCC3)C(=O)[C@@H]2C2c3ccccc3C=CN21 (stereo partly drawn),-5.5,x,61.6*,x,x,52.2*,63.4*
CCN1/C(=C/C=C/C=C/C=C/c2sc3ccccc3[n+]2CC)Sc2ccccc21,12.6,-2.0,30.1*,15.8,59.5*,19.9,28.6*
CN1/C(=C\C=O)C(C)(C)c2ccccc21,4.4,2.0,0.5,-1.4,7.3,x,x
COc1ccc(S(=O)(=O)N2CC(O)CC2C(=O)OCc2nc3sc(C)c(C)c3c(=O)[nH]2)cc1 (stereo not drawn),-2.4,5.5,32.7*,24.8,24.7,47.3*,64.9*
COc1ccc(CCNC(=O)N2c3ccccc3Sc3ccccc32)cc1,1.6,6.2,-0.7,3.2,3.2,x,x
C/C(=N\Nc1ccc([N+](=O)[O-])cc1)c1ccc(-n2nncc2C)cc1,-3.2,-0.4,24.0,44.5,21.0,x,x
O=C(NC1C2CC3CC(C2)CC1C3)c1ccc(Br)o1 (stereo not drawn),6.8,-0.7,-1.3,1.3,-3.1,x,x
C#CCOCCOCCOCCNc1nc(N2CCN(C(=O)CCCCCCCCCCNC(=O)[C@H](CCCCN)n3cc(CCCC(=O)O)nn3)CC2)nc(N2CCN(C(=O)CCCCCCCCCCNC(=O)[C@H](CCCCN)n3cc(CCCC(=O)O)nn3)CC2)n1,1.7,-5.7,0.6,2.1,-0.2,x,x
O=[N+]([O-])c1ccc(N/N=C/c2ccccc2O)cc1,5.2,-5.2,50.2*,11.1,23.3,68.9*,80.5*
CCOc1cc2c(cc1/C=C/c1noc(C)c1[N+](=O)[O-])OC(C)C2 (stereo not drawn),11.2,-6.4,75.1*,46.7*,106.0,72.8*,83.2*
